The text below walks through data of ChEMBL document CHEMBL1123135, “Substituent effects on the bioactivation of 2-(N-hydroxyacetamido)fluorenes by N-arylhydroxamic acid N,O-acyltransferase” (J Med Chem, 1985).

In one data set the test system is Hamster. Briefly: Rate of methylthio adduct formation catalyzed by partially purified hamster hepatic enzyme per mg protein per 10 min. It counts as ADME. As to conditions: cricetinae, in vitro. An outline of the steps: (§1)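 Hamster liver 105000g cytosol AHAT was taken as the 35–50% ammonium sulfate fraction (2–3-fold purified). Incubation (1.0 mL, pH 6.8 sodium phosphate) held 0.8 μmol NAD⁺, 10 μmol N-acetyl-L-[¹⁴C-CH₃]methionine, 1 mg enzyme and 1 μmol hydroxamic acid, for 10 min at 37 °C in air. Ether wash and 90 °C/45 min heating were followed by benzene–alkane extraction and scintillation counting. Heat-denatured enzyme blanks were subtracted; N = 3.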

Data set [1] can be described thus: Observed log rate of methylthio adduct formation. It counts as ADME. In short, it runs like this:
as §1

Structures are written as SMILES.

On to `CC(=O)N(O)c1ccc2c(c1)Cc1ccccc1-2`, for which the Rate with Hamster was found to be 7.5 nmol/mg/10 min. In data set [1], this compound gave a Log rate of 0.87.

`CC(=O)N(O)c1ccc2c(c1)Cc1cc(I)ccc1-2`: the Rate with Hamster came to 2.4 nmol/mg/10 min. Also, in data set [1], the Log rate is reported as 0.37.

With `CC(=O)N(O)c1ccc2c(c1)Cc1cc(Br)ccc1-2`, the Rate with Hamster was found to be 10.5 nmol/mg/10 min. Moreover, in data set [1], the Log rate is recorded as 1.02.

Compound `CC(=O)c1ccc2c(c1)Cc1cc(N(O)C(C)=O)ccc1-2` showed a Rate in the data set with Hamster of 61 nmol/mg/10 min. In data set [1], this compound displayed a Log rate of 1.79.

`CC(=O)N(O)c1ccc2c(c1)Cc1cc(C#N)ccc1-2` gave a Rate with Hamster of 24.9 nmol/mg/10 min. The same compound had a Log rate in data set [1] of 1.4.

`CCCCOc1ccc2c(c1)Cc1cc(N(O)C(C)=O)ccc1-2` registered a Rate in the data set on Hamster of 0 nmol/mg/10 min.

For the compound `CC(=O)N(O)c1ccc2c(c1)Cc1cc(F)ccc1-2`, the Rate in the data set with Hamster came to 15.2 nmol/mg/10 min. This compound also yielded a Log rate in data set [1] of 1.18.

`COc1ccc2c(c1)Cc1cc(N(O)C(C)=O)ccc1-2` registered a Rate in the data set with Hamster of 1.2 nmol/mg/10 min. Further, the Log rate in data set [1] is reported as 0.09.
